Assay results taken from article PMC8052299 (Biochemical pharmacology, 2021).
Like-named read-outs stand apart in the source and are kept apart here.

Tests used:
[1] = test system: Tat-dependent transactivation; test: Tat-transactivated mCherry expression in JurTat cells; type: cell-based
Outline: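 JurTat cells (Tat-Dendra plus HIV LTR-mCherry) were induced with 500 ng/mL doxycycline and seeded at 200,000 cells/well with test compound or 0.1% DMSO. After 24 h, Tat-Dendra and mCherry were measured by flow cytometry. Values are percent positive cells and mCherry:Dendra fluorescence ratio, expressed relative to 0.1% DMSO-treated cells.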

J-Lat 10.6 cells [2] = type: cell-based; conditions: 10 μM for 21 days, washed, 24 h drug-free, J-Lat 10.6
CDK9/cyclin T1 = CDK9/cyclin T1 (Homo sapiens, UniProt P50750); test: CDK9 kinase activity assay; type: biochemical
class I and II HDAC = test: Cellular HDAC activity assay; type: cell-based; conditions: for IC50: read-out: HDAC Inhibition IC50, Jurkat cells, 90 min, HDAC-Glo I/II
OM-10.1 cells = test: TNFα-induced provirus expression; type: cell-based; conditions: for EC50: 24 h, read-out: TNFα EC50, inhibition of provirus expression
Outline: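 OM-10.1 cells seeded at 200,000 cells/well and co-treated with 1 ng/mL TNFα plus test compound or 0.1% DMSO for 24 h. Cells were fixed, permeabilized, stained for intracellular p24Gag (KC57-RD1) and scored on live-gated cells by flow cytometry. EC50s were derived after normalizing to TNFα-only controls.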

J-Lat 10.6 cells [3] = test: LRA-induced provirus expression; type: cell-based; conditions: for EC50: J-Lat 10.6, 24 h
[4] = Viability of uninfected PBMCs; type: cell-based, human; conditions: human, CC50, uninfected PBMCs, Viacount dye
J-Lat 9.2 cells = test: LRA-induced provirus expression; type: cell-based; conditions: for EC50: J-Lat 9.2, 24 h; for provirus expression inhibited: J-Lat 9.2, 10 ng/mL TNFα; for stimulation of GFP expression: J-Lat 9.2, data not shown; for GFP expression induced, % of cells: 24 h, LRA only
HIV-1NL4.3 = test: HIV replication assay in PBMCs; type: cell-based
PBMCs = test: Viability of uninfected PBMCs; type: cell-based, human; conditions: up to 30 μM, 6 days
[5] = 15 μM, JurTat + 500 ng/mL Dox, 24 h
[6] = read-out: HMBA EC50, inhibition of provirus expression
[7] = read-out: JQ1 EC50, inhibition of provirus expression
[8] = read-out: TNFα EC50, inhibition of provirus expression
[9] = read-out: Panobinostat EC50, inhibition of provirus expression
[10] = read-out: Prostratin EC50, inhibition of provirus expression

CDK9/cyclin T1, sequence (P50750 whole entry): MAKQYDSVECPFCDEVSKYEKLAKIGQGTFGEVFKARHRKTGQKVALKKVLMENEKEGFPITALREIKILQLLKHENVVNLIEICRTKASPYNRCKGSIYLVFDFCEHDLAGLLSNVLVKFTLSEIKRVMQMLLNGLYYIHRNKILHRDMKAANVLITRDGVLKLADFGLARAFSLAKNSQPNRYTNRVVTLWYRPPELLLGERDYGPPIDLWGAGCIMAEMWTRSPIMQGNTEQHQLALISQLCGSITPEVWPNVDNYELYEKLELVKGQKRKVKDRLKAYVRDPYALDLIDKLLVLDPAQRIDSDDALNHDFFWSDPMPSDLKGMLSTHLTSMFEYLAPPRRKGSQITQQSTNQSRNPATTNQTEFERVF
CDK9/cyclin T1, sequence (O60563 whole entry partner): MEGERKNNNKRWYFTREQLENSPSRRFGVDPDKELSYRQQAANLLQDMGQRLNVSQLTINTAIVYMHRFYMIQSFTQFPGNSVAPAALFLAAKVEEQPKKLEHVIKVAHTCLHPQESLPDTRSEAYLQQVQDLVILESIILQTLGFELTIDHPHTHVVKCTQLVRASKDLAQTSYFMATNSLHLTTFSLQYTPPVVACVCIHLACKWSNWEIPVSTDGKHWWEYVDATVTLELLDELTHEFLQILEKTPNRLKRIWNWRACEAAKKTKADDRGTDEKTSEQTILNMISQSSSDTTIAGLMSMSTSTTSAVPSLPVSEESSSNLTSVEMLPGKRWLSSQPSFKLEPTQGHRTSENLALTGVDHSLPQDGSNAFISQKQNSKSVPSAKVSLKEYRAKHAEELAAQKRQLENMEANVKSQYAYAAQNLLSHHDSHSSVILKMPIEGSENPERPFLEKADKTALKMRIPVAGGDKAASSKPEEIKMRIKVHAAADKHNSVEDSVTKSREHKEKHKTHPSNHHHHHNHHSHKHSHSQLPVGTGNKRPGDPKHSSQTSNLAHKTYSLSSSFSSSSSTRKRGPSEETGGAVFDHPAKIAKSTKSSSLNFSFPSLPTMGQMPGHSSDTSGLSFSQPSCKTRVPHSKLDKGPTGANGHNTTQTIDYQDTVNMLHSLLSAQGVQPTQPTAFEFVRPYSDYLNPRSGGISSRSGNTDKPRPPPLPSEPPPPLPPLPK

Row | Compound | GFP expression 24 hours after washing, % of vehicle-treated control cells (J-Lat 10.6 cells [2]) [%] | IC50 (CDK9/cyclin T1) [µM] | HDAC activity inhibited (class I and II HDAC; 10 μM, Jurkat) [%] | IC50 (class I and II HDAC) [µM] | EC50 (OM-10.1 cells) [µM] | EC50 (J-Lat 10.6 cells [3]; [6]) [µM] | EC50 (J-Lat 10.6 cells [3]; [7]) [µM] | EC50 (J-Lat 10.6 cells [3]; [8]) [µM] | CC50 at 6 days [4] [µM] | EC50 (J-Lat 9.2 cells; [9]) [µM] | EC50 (J-Lat 9.2 cells; [10]) [µM] | EC50 (J-Lat 9.2 cells; [8]) [µM] | Selectivity Index (CC50/EC50) (HIV-1NL4.3) | also measured
1 | O=c1cc(-c2ccc(O)cc2)oc2cc(O)cc(O)c12 [Apigenin, apigenin] | 80.6 ± 80.5 | 0.21 ± 0.1 | 19.4 ± 5.4 | 47.2 ± 6.7 | 4.1 ± 0.8 | 5.2 ± 0.8 | 7.2 ± 1.1 | 6.2 ± 0.3 | 19.8 ± 6.5 | 4.1 ± 0.4 | 7.3 ± 1.1 | 5.6 ± 0.6 | 4.0 | Dendra, % of fluorescence in cells treated with only Dox ([1]; 15 μM, JurTat): 39.9%; mCherry, % of fluorescence in cells treated with only Dox ([1]; 15 μM, JurTat): 13.7%; residual mCherry fluorescence as % of residual Dendra fluorescence ([1]; 15 μM, JurTat): 34.3%; Dendra expression, % of cells [1, 5]: 17.4 ± 6.5%; mCherry expression, % of cells [1, 5]: 1.8 ± 0.7%; EC50, mCherry:Dendra fluorescence ratio ([1]; JurTat + 500 ng/mL Dox, 24 h): 14.5 ± 1.5 µM
2 | O=c1cc(-c2ccccc2)oc2cc(O)cc(O)c12 [Chrysin, chrysin] | 70.9 ± 65.6 | 0.021 ± 0.01 | 37.9 ± 7.7 | 24 ± 4.8 | 4.7 ± 0.3 | 6.7 ± 1.4 | 7.7 ± 1.5 | 6.3 ± 0.7 | > 30 | 2.8 ± 0.4 | 4.3 ± 1.2 | 4 ± 0.4 | > 3.3 | toxicity (PBMCs): no toxicity was observed; provirus expression inhibited (J-Lat 9.2 cells; 3 μM): 22.5 ± 24.9%; provirus expression inhibited (J-Lat 9.2 cells; 10 μM): 88.3 ± 8.8%
3 | CC(=O)NCCCCCCNC(C)=O [HMBA, reference compound] | – | – | – | – | – | – | – | – | – | – | – | – | – | GFP production, % of cells (J-Lat 10.6 cells [3]; J-Lat 10.6, 10 mM, LRA only): 34.6 ± 1.4%; stimulation of GFP expression (J-Lat 9.2 cells): did not stimulate GFP expression
4 | Cc1sc2c(c1C)C(c1ccc(Cl)cc1)=N[C@@H](CC(=O)OC(C)(C)C)c1nnc(C)n1-2 [JQ1, reference compound] | – | – | – | – | – | – | – | – | – | – | – | – | – | GFP production, % of cells (J-Lat 10.6 cells [3]; J-Lat 10.6, 10 μM, LRA only): 35.9 ± 2.0%; stimulation of GFP expression (J-Lat 9.2 cells): did not stimulate GFP expression
5 | O=c1cc(-c2ccc(O)c(O)c2)oc2cc(O)cc(O)c12 [Luteolin, luteolin] | 79.9 ± 26.6 | 0.072 ± 0.03 | 10.1 ± 1.6 | > 90 | 10.3 ± 0.6 | 26.5 ± 5.8 | 15.4 ± 1.5 | 13.6 ± 0.8 | 13.9 ± 5.9 | 6.8 ± 0.8 | 20.6 ± 2.6 | 7.6 ± 0.6 | 1.1 | EC50, mCherry:Dendra fluorescence ratio ([1]; JurTat + 500 ng/mL Dox, 24 h): 9.5 ± 1.5 µM; HDAC activity inhibited (class I and II HDAC; 100 μM, Jurkat): 42.6 ± 9.5%
6 | O=C1C[C@@H](c2ccc(O)cc2)Oc2cc(O)cc(O)c21 [Naringenin, naringenin, reference compound] | – | > 30 | – | 88.7 ± 32.1 | > 30 | > 30 | > 30 | > 30 | > 30 | > 30 | > 30 | > 30 | – | effect on ratio of mCherry:Dendra fluorescence ([1]; up to 30 μM, JurTat): neither naringenin nor L7G substantially affected the ratio; inhibition of TNFα-induced provirus expression (OM-10.1 cells; OM-10.1, 1 ng/mL TNFα): no inhibition was observed; inhibition of LRA-induced provirus expression (J-Lat 10.6 cells [3]; J-Lat 10.6, TNFα, JQ1, HMBA): did not inhibit any LRA-induced provirus expression; toxicity (PBMCs): No toxicity was observed; antiviral activity (HIV-1NL4.3; up to 30 μM): no antiviral activity was observed
7 | Cc1[nH]c2ccccc2c1CCNCc1ccc(/C=C/C(=O)NO)cc1 [panobinostat, reference compound] | – | – | – | – | – | – | – | – | – | – | – | – | – | cellular HDAC activity reduced (class I and II HDAC; 0.1 μM, Jurkat): 88.0 ± 10.9%; GFP expression induced, % of cells (J-Lat 9.2 cells; J-Lat 9.2, 0.1 μM): 10.8 ± 1.4%
8 | CC(=O)O[C@@]12C[C@@H](C)[C@@]3(O)[C@@H](C=C(CO)C[C@]4(O)C(=O)C(C)=C[C@@H]34)[C@@H]1C2(C)C [prostratin, reference compound] | – | – | – | – | – | – | – | – | – | – | – | – | – | GFP expression induced, % of cells (J-Lat 9.2 cells; J-Lat 9.2, 10 μM): 10.7 ± 2.7%
9 | TNFα | – | – | – | – | – | – | – | – | – | – | – | – | – | p24Gag production induced, % of live-gated cells (OM-10.1 cells; OM-10.1, 1 ng/mL): 90.6 ± 4.0%; GFP-positive cells induced (J-Lat 10.6 cells [3]; J-Lat 10.6, 10 ng/mL, 24 h, LRA only): 80.3 ± 2.6%; GFP expression induced, % of cells (J-Lat 9.2 cells; J-Lat 9.2, 10 ng/mL): 10.4 ± 1.7%
